# Results from ChEMBL document CHEMBL4052816, “Development of Clickable Monophosphoryl Lipid A Derivatives toward Semisynthetic Conjugates with Tumor-Associated Carbohydrate Antigens” (J Med Chem, 2017).
# Activity calls are given as the source filed them. The rule behind the calls is not given here.
# Key:
# [1] = system: BMDM; test: Immunostimulatory activity in C57BL/6 mouse BMDM assessed as increase in IL-12 production at 20 ug/ml after 6 to 72 hrs by immunoassay; type: functional, cell-based
# Method in brief: (§1)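 Bone marrow macrophages from wild-type C57BL/6 mice (0.5 × 10^6/well) were grown for 24 h, then given fresh medium containing compound at 20 μg/mL for 6, 24, 48 and 72 h. Three independent experiments were run, means ± SD.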
# [2] = system: THP-1; test: Cytotoxicity against human THP1 cells assessed as decrease in cell viability at 0.1 to 20 ug/ml after 6 to 48 hrs by SRB assay; type: cell-based
# Method in brief: (§2)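 THP-1 cells and C57BL/6 wild-type bone marrow-derived macrophages were kept in RPMI with 10% FBS, penicillin and streptomycin at 37 °C and 5% CO2. BMDM medium also contained gentamycin. Cells were exposed to compound at 20, 10, 1 and 0.1 μg/mL, and viability was read with a colorimetric assay.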
# [3] = system: BMDM; test: Immunostimulatory activity in C57BL/6 mouse BMDM assessed as increase in TNFalpha production at 20 ug/ml after 6 to 72 hrs by ELISA; type: functional, cell-based; method in brief: as §1
# [4] = system: BMDM; test: Immunostimulatory activity in C57BL/6 mouse BMDM assessed as increase in IL-2 production at 20 ug/ml after 6 to 72 hrs by immunoassay; type: functional, cell-based; method in brief: as §1
# [5] = system: BMDM; test: Immunostimulatory activity in C57BL/6 mouse BMDM assessed as increase in IL-6 production at 20 ug/ml after 6 to 72 hrs by ELISA; type: functional, cell-based; method in brief: as §1
# [6] = system: THP-1; test: Immunostimulatory activity in human THP1 cells assessed as increase in IL-8 production at 20 ug/ml after 6 to 72 hrs by ELISA; type: functional, cell-based
# Method in brief: (§3)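 THP-1 cells (0.5 × 10^6/well) were grown in RPMI/10% FBS for 24 h, then given fresh medium containing compound at 20 μg/mL for 6, 24, 48 and 72 h. Cell-free supernatants were assayed for IL-8 and IL-6 by ELISA, and for IL-10, IFN-γ and TNF-α by a human Th1/Th2 multiplex bead immunoassay. Results were pooled from three independent experiments, means ± SD.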
# [7] = system: BMDM; test: Immunostimulatory activity in C57BL/6 mouse BMDM assessed as increase in IL-5 production at 20 ug/ml after 6 to 72 hrs by immunoassay; type: functional, cell-based; method in brief: as §1
# [8] = system: BMDM; test: Immunostimulatory activity in C57BL/6 mouse BMDM assessed as increase in IFN-gamma production at 20 ug/ml after 6 to 72 hrs by immunoassay; type: functional, cell-based; method in brief: as §1
# [9] = system: THP-1; test: Immunostimulatory activity in human THP1 cells assessed as increase in TNF-alpha production at 20 ug/ml after 6 to 72 hrs by immunoassay; type: functional, cell-based; method in brief: as §3
# [10] = system: BMDM; test: Immunostimulatory activity in C57BL/6 mouse BMDM assessed as increase in CD40 production at 20 ug/ml after 6 to 72 hrs by flow cytometric method; type: functional, cell-based
# Method in brief: (§4)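 C57BL/6 BMDM (0.5 × 10^6/well) were stimulated with compound at 20 μg/mL for 6, 24, 48 and 72 h. Cells were then stained with phycoerythrin-conjugated anti-CD40, anti-CD80 or anti-CD86, plus allophycocyanin-conjugated anti-MHC class II. Isotype antibodies set nonspecific binding, and cells were analysed by flow cytometry. Three independent experiments were run.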
# [11] = system: BMDM; test: Immunostimulatory activity in C57BL/6 mouse BMDM assessed as increase in IL-10 production at 20 ug/ml after 6 to 72 hrs by immunoassay; type: functional, cell-based; method in brief: as §1
# [12] = system: BMDM; test: Immunostimulatory activity in C57BL/6 mouse BMDM assessed as increase in IL-4 production at 20 ug/ml after 6 to 72 hrs by immunoassay; type: functional, cell-based; method in brief: as §1
# [13] = system: BMDM; test: Immunostimulatory activity in C57BL/6 mouse BMDM assessed as increase in MHC-class 2 production at 20 ug/ml after 6 to 72 hrs by flow cytometric method; type: functional, cell-based; method in brief: as §4
# [14] = system: BMDM; test: Immunostimulatory activity in C57BL/6 mouse BMDM assessed as increase in CD86 production at 20 ug/ml after 6 to 72 hrs by flow cytometric method; type: functional, cell-based; method in brief: as §4
# [15] = system: THP-1; test: Immunostimulatory activity in human THP1 cells assessed as increase in IL-10 production at 20 ug/ml after 6 to 72 hrs by immunoassay; type: functional, cell-based; method in brief: as §3
# [16] = system: BMDM; test: Immunostimulatory activity in C57BL/6 mouse BMDM assessed as increase in CD80 production at 20 ug/ml after 6 to 72 hrs by flow cytometric method; type: functional, cell-based; method in brief: as §4
# [17] = system: THP-1; test: Immunostimulatory activity in human THP1 cells assessed as increase in IFN-gamma production at 20 ug/ml after 6 to 72 hrs by immunoassay; type: functional, cell-based; method in brief: as §3
# [18] = system: BMDM; test: Immunostimulatory activity in C57BL/6 mouse BMDM assessed as increase in GM-CSF production at 20 ug/ml after 6 to 72 hrs by immunoassay; type: functional, cell-based; method in brief: as §1
# [19] = system: THP-1; test: Immunostimulatory activity in human THP1 cells assessed as increase in IL-6 production at 20 ug/ml after 6 to 72 hrs by ELISA; type: functional, cell-based; method in brief: as §3
# [20] = Cytotoxicity against C57BL/6 mouse BMDM assessed as decrease in cell viability at 20 ug/ml after 6 to 48 hrs by SRB assay; type: cell-based; method in brief: as §2
Structure (SMILES),Activity [1],Activity [2],Activity [3],Activity [4],Activity [5],Activity [6],Activity [7],Activity [8],Activity [9],Activity [10],Activity [11],Activity [12],Activity [13],Activity [14],Activity [15],Activity [16],Activity [17],Activity [18],Activity [19],Activity [20]
CCCCCCCCCCCCCC(=O)O[C@H](CCCCCCCCCCC)CC(=O)O[C@@H]1[C@@H](NC(=O)C[C@@H](CCCCCCCCCCC)OC(=O)CCCCCCCCCCC)[C@H](OC[C@H]2OC(O)[C@H](NC(=O)C[C@H](O)CCCCCCCCCCC)[C@@H](OC(=O)C[C@H](O)CCCCCCCCCCC)[C@@H]2O)O[C@H](C(=O)NCCCCCSCCCO[C@H]2O[C@H](CO)[C@H](O)[C@H](O[C@@H]3O[C@H](CO)[C@H](O)[C@H](O)[C@H]3O)[C@H]2NC(C)=O)[C@H]1OP(=O)(O)O (stereo partly specified),inactive,Non-Toxic,inactive,inactive,Active,Active,inactive,inactive,Active,inactive,inactive,inactive,inactive,inactive,Active,inactive,Active,inactive,–,–
CCCCCCCCCCCCCC(=O)O[C@H](CCCCCCCCCCC)CC(=O)O[C@@H]1[C@@H](NC(=O)C[C@@H](CCCCCCCCCCC)OC(=O)CCCCCCCCCCC)[C@H](OC[C@H]2OC(O)[C@H](NC(=O)C[C@H](O)CCCCCCCCCCC)[C@@H](OC(=O)C[C@H](O)CCCCCCCCCCC)[C@@H]2O)O[C@H](C(=O)O)[C@H]1OP(=O)(O)O (stereo partly specified),inactive,Non-Toxic,Active,inactive,Active,Active,inactive,inactive,Active,inactive,inactive,inactive,inactive,inactive,Active,inactive,inactive,inactive,Active,–
C=CCCCNC(=O)[C@H]1O[C@@H](OC[C@H]2OC(O)[C@H](NC(=O)C[C@H](O)CCCCCCCCCCC)[C@@H](OC(=O)C[C@H](O)CCCCCCCCCCC)[C@@H]2O)[C@H](NC(=O)C[C@@H](CCCCCCCCCCC)OC(=O)CCCCCCCCCCC)[C@@H](OC(=O)C[C@@H](CCCCCCCCCCC)OC(=O)CCCCCCCCCCCCC)[C@@H]1OP(=O)(O)O (stereo partly specified),inactive,Non-Toxic,–,inactive,Active,Active,inactive,inactive,Active,inactive,inactive,inactive,inactive,inactive,Active,inactive,Active,inactive,Active,Toxic
CCCCCCCCCCCCCC(=O)O[C@H](CCCCCCCCCCC)CC(=O)O[C@@H]1[C@@H](NC(=O)C[C@@H](CCCCCCCCCCC)OC(=O)CCCCCCCCCCC)[C@H](OC[C@H]2OC(O)[C@H](NC(=O)C[C@@H](CCCCCCCCCCC)OC(=O)C[C@H](O)CCCCCCCCCCCCC)[C@@H](O)[C@@H]2O)O[C@H](CO)[C@H]1OP(=O)(O)O (stereo partly specified),–,–,–,–,–,Active,–,–,–,Active,–,–,Active,Active,Active,Active,inactive,–,–,–
C#CCCCCNC(=O)[C@H]1O[C@@H](OC[C@H]2OC(O)[C@H](NC(=O)C[C@H](O)CCCCCCCCCCC)[C@@H](OC(=O)C[C@H](O)CCCCCCCCCCC)[C@@H]2O)[C@H](NC(=O)C[C@@H](CCCCCCCCCCC)OC(=O)CCCCCCCCCCC)[C@@H](OC(=O)C[C@@H](CCCCCCCCCCC)OC(=O)CCCCCCCCCCCCC)[C@@H]1OP(=O)(O)O (stereo partly specified),inactive,Non-Toxic,Active,inactive,Active,Active,inactive,inactive,Active,inactive,inactive,inactive,inactive,inactive,Active,inactive,inactive,inactive,–,Toxic
CCCCCCCCCCCCCC(=O)O[C@H](CCCCCCCCCCC)CC(=O)O[C@@H]1[C@@H](NC(=O)C[C@@H](CCCCCCCCCCC)OC(=O)CCCCCCCCCCC)[C@H](OC[C@H]2OC(O)[C@H](NC(=O)C[C@H](O)CCCCCCCCCCC)[C@@H](OC(=O)C[C@H](O)CCCCCCCCCCC)[C@@H]2O)O[C@H](C(=O)NCCCCCCN=[N+]=[N-])[C@H]1OP(=O)(O)O (stereo partly specified),inactive,Non-Toxic,–,inactive,–,Active,inactive,inactive,Active,inactive,inactive,inactive,inactive,inactive,Active,inactive,inactive,inactive,–,–
CCCCCCCCCCCCCC(=O)O[C@H](CCCCCCCCCCC)CC(=O)O[C@@H]1[C@@H](NC(=O)C[C@@H](CCCCCCCCCCC)OC(=O)CCCCCCCCCCC)[C@H](OC[C@H]2OC(O)[C@H](NC(=O)C[C@H](O)CCCCCCCCCCC)[C@@H](OC(=O)C[C@H](O)CCCCCCCCCCC)[C@@H]2O)O[C@H](C(=O)NCCCCCSCCCO[C@H]2O[C@H](CO)[C@H](O)[C@H](O)[C@H]2NC(C)=O)[C@H]1OP(=O)(O)O (stereo partly specified),inactive,Non-Toxic,Active,inactive,–,Active,inactive,inactive,–,inactive,inactive,inactive,inactive,inactive,Active,inactive,Active,inactive,Active,Toxic
